ATG4B inh: inhibitors of human ATG4B cysteine protease. ATG4B cleavage of LC3-PLA2, NBD-HPC fluorescence, 1 h. Q9Y4P1. AID 504462. hit rate 0.51% among 340,000. inhibition, % at 8.33 µM; in the data active = inhibition above about 40%
Target sequence (Q9Y4P1 whole entry, looked up): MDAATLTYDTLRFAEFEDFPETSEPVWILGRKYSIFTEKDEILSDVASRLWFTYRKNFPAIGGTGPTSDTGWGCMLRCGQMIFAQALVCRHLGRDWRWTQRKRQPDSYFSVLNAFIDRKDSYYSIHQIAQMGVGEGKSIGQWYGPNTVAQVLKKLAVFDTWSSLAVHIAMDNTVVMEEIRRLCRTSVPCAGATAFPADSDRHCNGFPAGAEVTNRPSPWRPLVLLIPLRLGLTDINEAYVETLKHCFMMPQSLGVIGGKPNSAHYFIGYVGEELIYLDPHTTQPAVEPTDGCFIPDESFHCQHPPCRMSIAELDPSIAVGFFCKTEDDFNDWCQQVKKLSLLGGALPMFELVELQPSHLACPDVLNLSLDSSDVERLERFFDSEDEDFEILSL
MC4R barr agon: activates human MC4R beta-arrestin recruitment; P32245; U2OS MC4R beta-arrestin complementation, luminescence; percent of melanotan II response, DMSO zero; activation, % at 8.9 µM; hit rate 0.98% among 360,000; AID 540308;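 active = activation above a per-plate cutoff, the mean activation of sample wells on that plate plus 3 SD, cut at about 8% in these data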
MPTP block: inhibitors of mitochondrial permeability transition pore | isolated mouse mitochondria, Ca2+ swelling absorbance, 30 min | hit rate 1.4% among 360,000 | AID 602449 | inhibition, % at 10 µM;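 active = inhibition of 50% or more, scaled per plate between neutral and stimulator controls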;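 note: 0% = DMSO wells given calcium and 100% = 1 mM EGTA wells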
MC4R antagonist: human MC4R antagonism in cAMP assay | MC4R-expressing cells, MTII-stimulated cAMP, LANCE TR-FRET | inhibition, % at 6.5 µM | hit rate 0.48% among 360,000 | AID 540295;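 active = inhibition above its plate's cutoff, the mean of tested wells on that plate plus 3 SD, cut at about 29% in these data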;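 note: 0% = Melanotan II alone and 100% = Melanotan II plus saturating MCL0020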
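Assay system: U2OS cells stably expressing human melanocortin 4 receptor (MC4R) / Dosing: 6.5 µM / Timing: compound 30 min, challenge 1 h, detection 1 h / Measured by: Eu-cAMP/anti-cAMP TR-FRET, emission 671 nm / Replicates: singlicate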
SMARCA2 activ: SMARCA2 function activation, primary screen; hit rate 1% among 370,000; AID 652017; MG213 cells, MMTV-luciferase reporter, dexamethasone, overnight; activation, % at 9.1 µM; in the data active = activation above about 7.8%;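 note: 0% = vehicle wells and 100% = reference activator wells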
SMARCA2 conf: SMARCA2 activation, confirmation screen | shares compounds with SMARCA2 activ | MG213 cells, MMTV-luciferase with dexamethasone, luminescence, overnight; MG213 cells expressing E1A, Rb sequestered; DMSO wells 0%, reference activator 100% | activation, % at 9.1 µM | hit rate 30% among 3,500 | AID 652260;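 active = activation above its plate's cutoff, the mean activation of tested wells plus 3 SD, cut at about 7.9% in these data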
GAL4-VP16 Luc: activates GAL4-VP16 luciferase, flagging SMARCA2 activator hits; shares compounds with SMARCA2 activ; HEK293 GAL4-VP16 pG5luc reporter, luciferase luminescence; scaled: DMSO wells 0%, SAHA wells 100%; activation, % at 9.1 µM; hit rate 41% among 3,500; AID 686939;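 active = activation above the solvent-only control well mean plus 3 SD, averaged across control plates, cut at about 5.2% in these data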
Starred values were filed as active, the others as inactive; / = no result shown. Hits are enriched below; roughly 4.1% of the tested compounds scored in any of these assays.

SMILES	ATG4B inh	MC4R barr agon	MPTP block	MC4R antagonist	SMARCA2 activ	SMARCA2 conf	GAL4-VP16 Luc
COc1cccc(C(=O)Nc2cccc(-c3ccc(N4CCOCC4)nn3)c2)c1OC	-24	2	1	-2	12*	11*	15*
CCOC(=O)c1ccc2c(c1)n(CC)c(/C=C/N(C)c1ccccc1)[n+]2CC	5	-1	6	6	-3	/	/
COc1ccc(-n2cnc(=S)[nH]c2=S)cc1	-4	-3	0	-7	14*	21*	2
O=C(Nc1ccccc1F)N1CCc2ccccc2C1	1	-1	2	19	10*	2	8.0*
c1ccc(-c2csc(Nc3ccc4c(c3)OCO4)n2)cc1	/	/	2	/	11*	3	9.3*
CCCCCCCC/C=C\CCCCCCCC(=O)NCCO	-5	0	-1	-3	-1	/	/
O=C(CCn1nnc2ccccc21)N1CCN(Cc2ccc3c(c2)OCO3)CC1	/	/	/	/	-6	/	/
CCS(=O)(=O)N1Cc2ccccc2CC1C(=O)Nc1ccc(OC)c(OC)c1 (stereo unspecified)	-3	1	-1	-5	1	/	/
CC(C)Oc1ccc(C(=O)OCC(=O)c2ccc[nH]2)cc1	-11	2	-1	5	12*	9.4*	7.3*
O=C(NCc1cccs1)c1ccc([N+](=O)[O-])cc1Cl	-3	0	4	-2	13*	2	2
S=c1nccc(-c2ccc(Cl)cc2)[nH]1	7	0	1	1	8.1*	-2	3
Cc1noc(C)c1CSCC(=O)N1CCN(c2ccc(F)cc2)CC1	4	-1	8	-1	-3	/	/
CCOC(=O)CC[C@@]1(C(=O)OCC)C[C@@H](CC(=O)NCC23CC4CC(CC(C4)C2)C3)C(=O)N2CCCC=C21	/	/	/	/	-1	/	/
CN1CCN(S(=O)(=O)c2ccc(NC(=O)c3ccc(Br)o3)cc2)CC1	-2	-1	0	10	8.2*	4	1
COC(=O)c1c(-c2ccncc2)csc1NC(=O)c1ccoc1C	-8	1	-2	7	3	/	/
C[C@@H]1OC(C2CCCCC2)N(C)[C@H]2C[C@H]3c4cc(N5CCOCC5)ccc4CCN3C[C@@H]12 (stereo partly specified)	/	/	/	/	-2	/	/
Cc1ccc(-c2nc(CN3CCCCC3)cc(CN3CCCCC3)c2O)cc1	5	-2	0	14	8.2*	3	2
C#CCNC(=O)C[C@@H]1C[C@]2(C(=O)OCC)CCC3=C2N(CCC3)C1=O	/	/	/	/	-1	/	/
Clc1cccc(/C=N/Nc2nc(Cl)nc3ccccc23)c1	-11	3	2	2	11*	11*	11*
Cc1nn(-c2ccccc2)c2sc(C(=O)N3CCN(Cc4ccc(F)cc4)CC3)cc12	/	/	/	/	-6	/	/
COC(=O)[C@]12C[C@H](CC(=O)NCc3cccc(C(F)(F)F)c3)C(=O)N(CCc3ccc(OC)c(OC)c3)C1=C[C@H](COCc1ccccc1)O[C@@H]2C	/	/	/	/	2	/	/
CSc1ccc(/C=C/C(=O)OCC(=O)NC2CCCC2)cc1	/	2	-1	9	3	/	/
CC(=O)Nc1nc(C)c(-c2csc(Nc3cccc([N+](=O)[O-])c3)n2)s1	-18	0	2	-14	0	/	/
CC(C)c1ccc(C2N3CC4([N+](=O)[O-])CN2CC([N+](=O)[O-])(C3)C4(C)C)cc1 (stereo unspecified)	-5	-1	0	15	13*	0	0
C[C@H](O)[C@@H]1CN2CCc3ccc(N4CCOCC4)cc3[C@@H]2C[C@@H]1N(C)C(=O)c1cccc(Cl)c1	/	/	/	/	-3	/	/
SMILES	ATG4B inh	MC4R barr agon	MPTP block	MC4R antagonist	SMARCA2 activ	SMARCA2 conf	GAL4-VP16 Luc
CCC(C(=O)Nc1ccccc1N1CCCC1)c1ccccc1F (stereo unspecified)	/	/	/	/	-3	/	/
CCCc1cc(C(=O)Nc2ccc(C)cc2)no1	-2	0	-1	8	12*	7	6.9*
COc1cc(SC)ccc1C(=O)Nc1ccc(C)cc1	-5	-4	-1	1	3	/	/
O=C(NCc1ccco1)c1cnc2sccn2c1=O	-9	0	0	4	0	/	/
COc1cc2c(cc1NC(=O)c1ccccc1F)CCCC2	11	0	0	-1	9.3*	4	7.6*
COc1cccc(C=NNc2ccc([N+](=O)[O-])cn2)c1OC	4	3	-1	8	8.3*	7	3
O=C(NCCN1CCCC1)c1ccc2c(=O)n(CCc3ccccc3)c(=O)[nH]c2c1	-6	-2	1	4	8.2*	10*	1
Cc1ccc(S(=O)(=O)NN=CC2(c3ccccc3)CC2)cc1	/	0	1	14	9.8*	-1	-1
C[C@@H]1CN([C@H](C)CO)C(=O)c2cc(NC(=O)Nc3ccccc3)ccc2O[C@@H](C)CCCCO[C@H]1CN(C)S(C)(=O)=O	/	/	/	/	6	/	/
COC(=O)c1sc(-c2ccc(Cl)cc2)cc1NC(=O)c1ccccc1C(=O)O	27	1	-2	17	1	/	/
Nc1ccc(S(=O)(=O)Nc2cnc3ccccc3n2)cc1	5	-1	0	14	-5	/	/
Cc1sc2nc(CN3CCC(C)CC3)nc(Cl)c2c1C	/	/	/	/	1	/	/
N#C/C(C(=O)NCc1ccccc1)=C1/N=C(NC(=O)c2ccco2)c2ccccc21	-1	1	11	3	10*	2	3
O=C(NCCN1CCCCCC1)c1ccc(CS(=O)(=O)c2ccc(Br)cc2)o1	0	0	-1	-7	/	/	/
Cn1nc2c3ccccc3n(Cc3ccccc3)c2nc1=S	5	0	5	4	9.1*	10*	4
O=C(NN=Cc1c(O)ccc2ccccc12)c1ccc2c(c1)OCO2	3	2	21	-5	-5	/	/
c1ccc(CSc2nc3ncccn3n2)cc1	2	-1	-1	12	8.7*	12*	8.8*
Cc1cc(NS(=O)(=O)c2ccc(Nc3nc(-c4ccc(O)cc4)cs3)cc2)no1	-8	-2	0	4	-2	/	/
CC(C)c1ccc(N(C(=O)c2ccco2)C(C(=O)NC2CCCC2)c2ccncc2)cc1 (stereo unspecified)	-10	-1	-2	5	8.0*	3	3
c1ccn2c(c1)nc1c2nc2ccccn21	-3	-1	-2	-16	12*	5	4
O=C(O)CCCc1ccc2ccc3cccc4ccc1c2c34	12	0	0	-3	-2	/	/
CC1(CCCN2C(=O)c3ccccc3C2=O)OCCO1	-5	0	1	17	10*	5	4
CC1(C)CC(=O)C(N=Nc2ccc(Br)cc2)=C(O)C1	7	1	2	5	8.3*	11*	4

Bioassay records: PubChem BioAssay, several laboratories
